Most compounds without a hit are left out; they make up all but 2.7% or so of the library.
TNF death inh: TNF-alpha cell death inhibition in Jurkat FADD-/- cells; Jurkat FADD-/- TNF necroptosis rescue, ATP luminescence, 24 h; 0 = TNF only, 100 = no-TNF cells; activation (protection from cell death), % at 10 µM; hit rate 0.068% among 220,000; AID 463075;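 active means activation, meaning protection from cell death, of at least 50% relative to plate controls; inactive means activation below 50%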;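 further: necroptosis triggered by 40 ng/mL TNF-alpha added together with compound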
RBBP9 inh: inhibitors of human serine hydrolase RBBP9. O75884. recombinant RBBP9, FP-Rh probe fluorescence polarization. inhibition, % at 7.94 µM. hit rate 0.2% among 220,000. AID 1515;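 active means inhibition above the campaign mean of all tested compounds plus 3 SD, cut at about 14% in these data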
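Test system – recombinant human RBBP9 · Input – RBBP9 2.5 µM in dispensing solution, pre-mixing · Medium – Tris buffer pH 8.0, NaCl, Pluronic · Schedule – preincubation 30 min plus labeling 45 min at 25 °C · Measured by – fluorescence polarization · Measure – % inhibition · Controls – DMSO and no-protein wells · Replicates – one well per compound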
PfM18AAP inh: blocks P. falciparum M18 aspartyl aminopeptidase | recombinant PfM18AAP, H-Glu-NHMec fluorogenic cleavage | inhibition, % at 7.35 µM | hit rate 1.2% among 290,000 | AID 1822;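 active means inhibition above the campaign mean inhibition over all tested compounds plus 3 SD, cut at about 28% in these data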
p97 ATPase inh: inhibitors of human p97 ATPase; P55072; recombinant p97 ATPase, Kinase-Glo ATP luminescence, 3 h; inhibition, % at 8 µM; hit rate 0.42% among 220,000; AID 1481; in the data active means inhibition above about 15%
Target sequence (P55072 whole entry, looked up): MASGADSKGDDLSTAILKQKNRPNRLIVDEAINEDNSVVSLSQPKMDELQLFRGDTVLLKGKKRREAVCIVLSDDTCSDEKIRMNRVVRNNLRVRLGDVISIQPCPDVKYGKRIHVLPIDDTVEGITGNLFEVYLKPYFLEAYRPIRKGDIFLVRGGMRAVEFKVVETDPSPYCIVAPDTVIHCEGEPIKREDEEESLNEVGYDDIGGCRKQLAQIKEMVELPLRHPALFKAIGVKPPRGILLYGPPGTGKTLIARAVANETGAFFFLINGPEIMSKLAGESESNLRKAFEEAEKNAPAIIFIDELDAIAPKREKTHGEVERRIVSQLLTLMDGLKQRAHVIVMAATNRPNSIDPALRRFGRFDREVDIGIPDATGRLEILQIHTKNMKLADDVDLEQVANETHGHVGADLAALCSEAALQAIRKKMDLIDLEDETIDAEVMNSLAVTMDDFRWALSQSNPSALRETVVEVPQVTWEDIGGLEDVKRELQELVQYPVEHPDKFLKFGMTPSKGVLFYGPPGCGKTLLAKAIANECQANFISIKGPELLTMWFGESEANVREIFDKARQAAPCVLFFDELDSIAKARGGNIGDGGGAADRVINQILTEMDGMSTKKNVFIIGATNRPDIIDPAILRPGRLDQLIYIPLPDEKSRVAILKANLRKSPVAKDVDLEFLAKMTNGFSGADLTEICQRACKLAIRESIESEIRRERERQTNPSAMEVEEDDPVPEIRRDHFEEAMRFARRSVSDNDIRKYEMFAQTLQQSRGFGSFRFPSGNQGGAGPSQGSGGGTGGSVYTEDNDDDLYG
zVAD death inh: blocks zVAD induced death of L929 cells. hit rate 0.38% among 220,000. L929 zVAD necroptosis rescue, ATP luminescence, 24 h; with zVAD 60 µM. viability rescue, % at 10 µM;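 active means activation, scaled between plate controls, above about 75%, limit read from the data; inactive means activation under that limit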
Wee1 stabilizer: human Wee1 degradation inhibition, primary screen | P30291 | HeLa Luc-Wee1K328M stability, luciferase luminescence; 100% = proteasome inhibitor MG132 effect | reporter increase, % at 5 µM | hit rate 1.2% among 220,000 | AID 1321;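 active means activation above the mean of all tested compounds plus 3 SD, set per screening run, cut at about 8.8% in these data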;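 further: cells exposed to compound for 20 h before luminescence read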
Hits are given with their value.

What do the screens show for `C#CCOCCOCCOCCNc1nc(N2CCN(C(=O)[C@H]([C@@H](C)CC)n3cc([C@@H](N)Cc4ccc(O)cc4)nn3)CC2)nc(N2CCN(C(=O)[C@H](Cc3cc4ccccc4[nH]3)n3cc([C@@H](N)C(C)CC)nn3)CC2)n1` (some centres undefined)?
TNF death inh: inactive; RBBP9 inh: inactive; PfM18AAP inh: inactive; p97 ATPase inh: inactive; zVAD death inh: inactive; Wee1 stabilizer: inactive

Results for c1ccc2oc(C3=NNC(=NC4CC4)SC3)cc2c1 ?
TNF death inh: inactive; RBBP9 inh: inactive; PfM18AAP inh: inactive; p97 ATPase inh: inactive; zVAD death inh: inactive; Wee1 stabilizer: 15.0

Results for Cc1c(C)n(Cc2ccccc2)c2ncnc(NCCN(C)C)c12 ?
PfM18AAP inh: inactive

How did N#C/C(=C\c1ccc2c(c1)OCO2)C(N)=S do in these assays?
TNF death inh: inactive; RBBP9 inh: inactive; PfM18AAP inh: 31.5; p97 ATPase inh: inactive; zVAD death inh: inactive; Wee1 stabilizer: inactive

What do the screens show for `CCOC(=O)Nc1ccc(C(=O)Oc2ccccc2)c(O)c1`?
TNF death inh: inactive; RBBP9 inh: inactive; PfM18AAP inh: inactive; p97 ATPase inh: inactive; zVAD death inh: inactive; Wee1 stabilizer: 10

How did c1ccc(CSC2=NCCCN2)cc1 do in these assays?
TNF death inh: inactive; RBBP9 inh: inactive; PfM18AAP inh: inactive; p97 ATPase inh: inactive; zVAD death inh: inactive; Wee1 stabilizer: inactive

Results for Cc1c(O)ccc2c(CN3CCN(Cc4ccccc4)CC3)cc(=O)oc12 ?
PfM18AAP inh: inactive

What do the screens show for `CCC(C)[C@H](NC(=O)c1cc2cc(Cl)ccc2n1C)C(=O)N1CCC(C(=O)O)CC1` (some centres undefined)?
PfM18AAP inh: inactive

What do the screens show for `Cn1cccc1/C=C1\SC(=S)N(NC(=O)c2ccc(F)cc2)C1=O`?
TNF death inh: inactive; RBBP9 inh: inactive; PfM18AAP inh: inactive; p97 ATPase inh: inactive; zVAD death inh: inactive; Wee1 stabilizer: inactive

What do the screens show for `O=C(Nc1ccccc1O)c1ccc(NS(=O)(=O)c2cccc3cccnc23)cc1`?
TNF death inh: inactive; RBBP9 inh: inactive; PfM18AAP inh: inactive; p97 ATPase inh: inactive; zVAD death inh: inactive; Wee1 stabilizer: inactive

What do the screens show for `CCN(CC(=O)NCc1ccccc1Cl)CC(=O)Nc1c(F)cccc1F`?
TNF death inh: inactive; RBBP9 inh: inactive; PfM18AAP inh: inactive; p97 ATPase inh: inactive; zVAD death inh: inactive; Wee1 stabilizer: 9.5

What do the screens show for `O=S(=O)(c1ccc2ccccc2c1)N1CCN(C(=S)Nc2ccc(F)c(Cl)c2)CC1`?
TNF death inh: inactive; RBBP9 inh: inactive; PfM18AAP inh: inactive; p97 ATPase inh: inactive; zVAD death inh: inactive; Wee1 stabilizer: inactive

What do the screens show for `Oc1ccc(/C=N/Nc2ncnc3c2ncn3Cc2ccccc2)cc1O`?
TNF death inh: inactive; RBBP9 inh: inactive; PfM18AAP inh: 39; p97 ATPase inh: inactive; zVAD death inh: inactive; Wee1 stabilizer: inactive

What do the screens show for `COc1ccc(Cc2nnc(NC(=O)c3ccccc3Cl)s2)cc1OC`?
PfM18AAP inh: inactive

Results for Cc1cc(NC(=O)c2cc3cccc([N+](=O)[O-])c3[nH]2)ccc1F ?
TNF death inh: inactive; RBBP9 inh: inactive; PfM18AAP inh: inactive; p97 ATPase inh: inactive; zVAD death inh: inactive; Wee1 stabilizer: 17

Results for Cc1c(C(=O)Nc2cccc(N(C)S(C)(=O)=O)c2)cccc1[N+](=O)[O-] ?
TNF death inh: inactive; RBBP9 inh: inactive; PfM18AAP inh: inactive; p97 ATPase inh: inactive; zVAD death inh: inactive; Wee1 stabilizer: inactive

How did Cc1nc2ccc(NC(=O)NC(=O)c3c(Cl)cccc3Cl)cc2o1 do in these assays?
TNF death inh: inactive; RBBP9 inh: inactive; PfM18AAP inh: inactive; p97 ATPase inh: inactive; zVAD death inh: inactive; Wee1 stabilizer: 10

How did c1ccc(-c2cn(-c3ccccc3)c3ncnc(NCCCN4CCOCC4)c23)cc1 do in these assays?
TNF death inh: inactive; RBBP9 inh: inactive; PfM18AAP inh: inactive; p97 ATPase inh: inactive; zVAD death inh: inactive; Wee1 stabilizer: inactive

What do the screens show for `O=c1c(O)c(-c2ccc(O)cc2O)oc2cc(O)cc(O)c12`?
TNF death inh: inactive; RBBP9 inh: inactive; PfM18AAP inh: 30; p97 ATPase inh: 49; zVAD death inh: inactive; Wee1 stabilizer: inactive

How did O=C(NCc1ccco1)c1cccn2c(=O)c3cc4ccccc4cc3nc12 do in these assays?
TNF death inh: inactive; RBBP9 inh: inactive; PfM18AAP inh: inactive; p97 ATPase inh: inactive; zVAD death inh: inactive; Wee1 stabilizer: inactive

What do the screens show for `Oc1c(N=Nc2ccc(F)cc2)ccc2ccccc12`?
PfM18AAP inh: inactive

What do the screens show for `CN1CCN(Cn2cc(/C=C/C(=O)c3ccccc3)c3ccccc32)CC1`?
TNF death inh: inactive; RBBP9 inh: inactive; PfM18AAP inh: inactive; p97 ATPase inh: inactive; zVAD death inh: inactive; Wee1 stabilizer: 10

How did O=C(Nc1nc(-c2ccccn2)cs1)c1ncc(Cl)c(Cl)c1Cl do in these assays?
TNF death inh: inactive; RBBP9 inh: inactive; PfM18AAP inh: inactive; p97 ATPase inh: inactive; zVAD death inh: inactive; Wee1 stabilizer: inactive

How did COc1cc(OC)c(C2=NOC(C(=O)NCc3cccs3)C2)cc1Cl (centres undefined) do in these assays?
TNF death inh: inactive; RBBP9 inh: inactive; PfM18AAP inh: inactive; p97 ATPase inh: inactive; zVAD death inh: inactive; Wee1 stabilizer: 9.6

What do the screens show for `Oc1ccc(/C=N/Nc2cc(N3CCOCC3)nc(N3CCOCC3)n2)cc1O`?
TNF death inh: inactive; RBBP9 inh: inactive; PfM18AAP inh: 56; p97 ATPase inh: inactive; zVAD death inh: inactive; Wee1 stabilizer: inactive

Results for CCCCC(NC(=O)Cc1c(C)c2cc3c(-c4ccccc4)coc3c(C)c2oc1=O)C(=O)O (centres undefined) ?
PfM18AAP inh: inactive

How did CC(C)CNC(=O)c1ccccc1NC(=O)CN(c1ccccc1)S(=O)(=O)N(C)C do in these assays?
TNF death inh: inactive; RBBP9 inh: inactive; PfM18AAP inh: inactive; p97 ATPase inh: inactive; zVAD death inh: inactive; Wee1 stabilizer: inactive

Results for CCOC(=O)c1sc2nc(N3CCCC3)c3c(c2c1N)CC(C)(C)OC3 ?
TNF death inh: inactive; RBBP9 inh: inactive; PfM18AAP inh: inactive; p97 ATPase inh: inactive; zVAD death inh: inactive; Wee1 stabilizer: inactive

How did CCCCCc1c(C)nc(Nc2ccc(F)cc2)[nH]c1=O do in these assays?
TNF death inh: inactive; RBBP9 inh: inactive; PfM18AAP inh: inactive; p97 ATPase inh: inactive; zVAD death inh: inactive; Wee1 stabilizer: inactive

What do the screens show for `CCCN(c1ccccc1C(=O)O)S(=O)(=O)c1ccc2c(c1)n(C)c(=O)n2C`?
PfM18AAP inh: inactive

Results for CC(=O)c1ccc(OC(=O)c2nc(-c3ccccc3)oc2C)cc1 ?
PfM18AAP inh: inactive

Results for CC1(C)CC(=O)C2=C(C1)Nc1ccccc1NC2c1ccc(F)cc1 (centres undefined) ?
PfM18AAP inh: inactive

Results for CC(=O)Nc1nn(C)c2nc(C)cc(C)c12 ?
TNF death inh: inactive; RBBP9 inh: inactive; PfM18AAP inh: inactive; p97 ATPase inh: inactive; zVAD death inh: inactive; Wee1 stabilizer: inactive

How did Cc1ccc(CS(=O)(=O)CC(C)(O)c2ccccc2)cc1 (centres undefined) do in these assays?
PfM18AAP inh: inactive
